Measured values taken from ChEMBL document CHEMBL4229410, “Facile construction of fused benzimidazole-isoquinolinones that induce cell-cycle arrest and apoptosis in colorectal cancer cells” (Bioorg Med Chem, 2018).
pKd: −log10 of the molar value. Active and inactive are the calls of the source. The calls are words filed in the database; no cut-off is given here.

Legend:
[1] = biological target: Serine/threonine-protein kinase PAK 2 (Homo sapiens, UniProt Q13177); experiment: Binding affinity to partial length human PAK2 (P151 to R525 residues) expressed in bacterial expression system by KINOMEscan assay
[2] = biological target: Cyclin-dependent kinase 3 (Homo sapiens, UniProt Q00526); experiment: Inhibition of full length human CDK3 (M1 to H305 residues) expressed in bacterial expression system assessed as residual activity at 5 uM by KINOMEscan assay relative to control
[3] = biological target: Mast/stem cell growth factor receptor Kit (Homo sapiens, UniProt P10721); experiment: Inhibition of human KIT (I571 to D952 residues) expressed in bacterial expression system assessed as residual activity at 5 uM by KINOMEscan assay relative to control
[4] = system: HT-29; experiment: Effect on total AKT expression in human HT-29 cells up to 75 uM after 48 hrs by Western blot analysis; format: ADME, cell-based; details: ht-29, 48 h
Outline: (§1)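 HT29 or SW620 cells were treated at 0, 25, 50 and 75 μM for 48 h and lysed in RIPA with protease and phosphatase inhibitors. Protein was quantified by BCA. 50 μg lysate was run on 8–15% SDS-PAGE and transferred to PVDF. Blocking was 5% BSA/TBST for 2 h; primary antibodies were applied overnight at 4 °C, then HRP secondary 1 h at room temperature.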

[5] = biological target: MAP/microtubule affinity-regulating kinase 3 (Homo sapiens, UniProt P27448); experiment: Inhibition of full length human MARK3 (M1 to L729 residues) expressed in bacterial expression system assessed as residual activity at 5 uM by KINOMEscan assay relative to control
[6] = biological target: Insulin-like growth factor 1 receptor (Homo sapiens, UniProt P08069); experiment: Binding affinity to human IGF1R (L972 to D1294 residues) expressed in bacterial expression system by KINOMEscan assay
[7] = biological target: Tyrosine-protein kinase JAK2 (Homo sapiens, UniProt O60674); experiment: Binding affinity to human JAK2 JH1 catalytic domain (A829 to G1132 residues) expressed in mammalian expression system by KINOMEscan assay
[8] = biological target: Ribosomal protein S6 kinase alpha-3 (Homo sapiens, UniProt P51812); experiment: Inhibition of human N-terminal RSK2 kinase domain 1 (M1 to D394 residues) expressed in mammalian expression system assessed as residual activity at 5 uM by KINOMEscan assay relative to control
[9] = biological target: Atypical kinase COQ8A, mitochondrial (Homo sapiens, UniProt Q8NI60); experiment: Inhibition of […] human ADCK3 (M280 to Q647 residues) expressed in bacterial expression system assessed as residual activity at 5 uM by KINOMEscan assay relative to control
[10] = system: HT-29; experiment: Inhibition of colony formation in human HT-29 cells assessed as reduction in colony size at 25 to 75 uM treated for 48 hrs followed by compound washout and measured after 14 hrs by crystal violet staining based assay; format: functional, cell-based
[11] = biological target: Hepatocyte growth factor receptor (Homo sapiens, UniProt P08581); experiment: Inhibition of human MET (D1010 to S1367 residues) expressed in bacterial expression system assessed as residual activity at 5 uM by KINOMEscan assay relative to control
[12] = biological target: Serine/threonine-protein kinase RIO2 (Homo sapiens, UniProt Q9BVS4); experiment: Inhibition of human RIOK2 (M1 to D313 residues) expressed in mammalian expression system assessed as residual activity at 5 uM by KINOMEscan assay relative to control
[13] = system: HT-29; experiment: Induction of apoptosis in human HT-29 cells assessed as late apoptotic cells at 75 uM after 48 hrs by Annexin-V-FITC/propidium iodide staining based flow cytometry (reference value: 4.1%); format: functional
[14] = biological target: Angiopoietin-1 receptor (Homo sapiens, UniProt Q02763); experiment: Binding affinity to human TIE2 (N804 to T1112 residues) expressed in bacterial expression system by KINOMEscan assay
[15] = biological target: Serine/threonine-protein kinase pim-3 (Homo sapiens, UniProt Q86V86); experiment: Inhibition of human PIM3 (G16 to A317 residues) expressed in bacterial expression system assessed as residual activity at 5 uM by KINOMEscan assay relative to control
[16] = biological target: Cyclin-dependent kinase 2 (Homo sapiens, UniProt P24941); experiment: Binding affinity to full length human CDK2 (M1 to L298 residues) expressed in bacterial expression system by KINOMEscan assay
[17] = system: SW-620; experiment: Growth inhibition of human SW620 cells by MTT assay; format: functional
Outline: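 MTT viability assay: 3×10³ cells/well were pre-incubated for 24 h, then exposed to 0, 12.5, 25, 50, 100 or 200 μM for 12, 24, 48 or 72 h. MTT was added at 0.5 mg/mL final for 4 h, formazan dissolved in DMSO, and absorbance read at 570 nm. GI₅₀ was taken from growth-inhibition curves; mean ± SD of three independent experiments, each in sextuplicate.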

[18] = biological target: Aurora kinase B (Homo sapiens, UniProt Q96GD4); experiment: Binding affinity to human AURKB (D25 to A303 residues) expressed in mammalian expression system by KINOMEscan assay
[19] = biological target: Aurora kinase A (Homo sapiens) (UniProt O14965); experiment: Inhibition of human AURKA (E122 to K401 residues) expressed in mammalian expression system assessed as residual activity at 5 uM by KINOMEscan assay relative to control
[20] = biological target: Tyrosine-protein kinase BTK (Homo sapiens, UniProt Q06187); experiment: Binding affinity to full length human BTK (M1 to S659 residues) expressed in mammalian expression system by KINOMEscan assay
[21] = biological target: Dual specificity tyrosine-phosphorylation-regulated kinase 1B (Homo sapiens, UniProt Q9Y463); experiment: Binding affinity to full length human DYRK1B (M1 to S629 residues) expressed in bacterial expression system by KINOMEscan assay
[22] = system: SW-620; experiment: Down regulation of CDK1 expression in human SW620 cells after 48 hrs by Western blot analysis; format: functional, cell-based; outline: as §1
[23] = system: SW-620; experiment: Effect on total 4EBP1 expression in human SW620 cells up to 75 uM after 48 hrs by Western blot analysis; format: ADME, cell-based; details: sw-620, 48 h; outline: as §1
[24] = biological target: Serine/threonine-protein kinase Chk1 (Homo sapiens, UniProt O14757); experiment: Binding affinity to human CHEK1 (M1 to G289 residues) expressed in bacterial expression system by KINOMEscan assay
[25] = biological target: Proto-oncogene tyrosine-protein kinase receptor Ret (Homo sapiens, UniProt P07949); experiment: Binding affinity to human RET (E713 to D1014 residues) expressed in bacterial expression system by KINOMEscan assay
[26] = biological target: Activin receptor type-1B (Homo sapiens) (UniProt P36896); experiment: Inhibition of human ACVR1B (S187 to I505 residues) expressed in bacterial expression system assessed as residual activity at 5 uM by KINOMEscan assay relative to control
[27] = biological target: Testis-specific serine/threonine-protein kinase 1 (Homo sapiens) (UniProt Q9BXA7); experiment: Inhibition of full length human TSSK1B (M1 to Q367 residues) expressed in bacterial expression system assessed as residual activity at 5 uM by KINOMEscan assay relative to control
Testis-specific serine/threonine-protein kinase 1 (Homo sapiens), sequence (Q9BXA7 whole entry, the tested form may be a part): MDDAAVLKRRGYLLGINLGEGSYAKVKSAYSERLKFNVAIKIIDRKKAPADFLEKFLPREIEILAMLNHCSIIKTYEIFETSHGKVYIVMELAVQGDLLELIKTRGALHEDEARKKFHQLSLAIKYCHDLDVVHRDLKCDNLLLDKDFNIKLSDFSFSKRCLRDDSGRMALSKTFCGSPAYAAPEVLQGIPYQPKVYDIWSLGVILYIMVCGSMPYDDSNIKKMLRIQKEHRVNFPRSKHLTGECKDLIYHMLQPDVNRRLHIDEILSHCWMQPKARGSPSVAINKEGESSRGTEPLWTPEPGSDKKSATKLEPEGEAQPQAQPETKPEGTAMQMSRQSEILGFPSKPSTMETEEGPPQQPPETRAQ

Aurora kinase B, sequence (Q96GD4 whole entry, the tested form may be a part): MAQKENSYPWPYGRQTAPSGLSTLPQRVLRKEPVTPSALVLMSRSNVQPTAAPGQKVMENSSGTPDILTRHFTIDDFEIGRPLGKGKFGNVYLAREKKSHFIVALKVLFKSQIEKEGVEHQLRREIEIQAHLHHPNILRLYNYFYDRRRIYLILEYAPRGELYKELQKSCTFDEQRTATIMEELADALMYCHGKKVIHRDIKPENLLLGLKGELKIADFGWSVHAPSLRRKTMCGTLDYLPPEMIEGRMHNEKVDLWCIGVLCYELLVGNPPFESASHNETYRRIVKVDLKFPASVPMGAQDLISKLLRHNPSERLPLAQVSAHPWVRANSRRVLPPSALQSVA
MAP/microtubule affinity-regulating kinase 3, sequence (P27448 whole entry, looked up, the tested form may be a part): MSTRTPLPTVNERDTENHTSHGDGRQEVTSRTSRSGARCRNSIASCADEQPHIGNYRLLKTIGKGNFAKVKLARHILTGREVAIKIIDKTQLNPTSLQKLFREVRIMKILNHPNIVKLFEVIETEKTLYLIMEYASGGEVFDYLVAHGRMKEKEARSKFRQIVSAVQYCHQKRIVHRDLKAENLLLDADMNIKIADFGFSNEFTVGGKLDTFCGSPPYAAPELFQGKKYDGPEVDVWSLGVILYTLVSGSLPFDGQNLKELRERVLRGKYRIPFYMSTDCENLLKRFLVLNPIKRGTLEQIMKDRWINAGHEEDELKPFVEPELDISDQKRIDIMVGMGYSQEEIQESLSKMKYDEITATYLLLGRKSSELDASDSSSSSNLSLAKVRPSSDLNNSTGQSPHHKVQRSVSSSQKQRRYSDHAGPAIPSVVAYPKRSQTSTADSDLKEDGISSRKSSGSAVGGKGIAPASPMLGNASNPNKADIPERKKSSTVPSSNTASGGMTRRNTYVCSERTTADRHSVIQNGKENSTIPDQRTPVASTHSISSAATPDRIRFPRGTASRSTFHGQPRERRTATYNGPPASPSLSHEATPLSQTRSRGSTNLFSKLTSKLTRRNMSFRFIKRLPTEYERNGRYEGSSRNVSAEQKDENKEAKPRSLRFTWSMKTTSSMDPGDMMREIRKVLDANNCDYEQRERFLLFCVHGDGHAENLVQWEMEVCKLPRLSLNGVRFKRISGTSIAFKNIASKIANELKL
Aurora kinase A (Homo sapiens), sequence (O14965 whole entry, the tested form may be a part): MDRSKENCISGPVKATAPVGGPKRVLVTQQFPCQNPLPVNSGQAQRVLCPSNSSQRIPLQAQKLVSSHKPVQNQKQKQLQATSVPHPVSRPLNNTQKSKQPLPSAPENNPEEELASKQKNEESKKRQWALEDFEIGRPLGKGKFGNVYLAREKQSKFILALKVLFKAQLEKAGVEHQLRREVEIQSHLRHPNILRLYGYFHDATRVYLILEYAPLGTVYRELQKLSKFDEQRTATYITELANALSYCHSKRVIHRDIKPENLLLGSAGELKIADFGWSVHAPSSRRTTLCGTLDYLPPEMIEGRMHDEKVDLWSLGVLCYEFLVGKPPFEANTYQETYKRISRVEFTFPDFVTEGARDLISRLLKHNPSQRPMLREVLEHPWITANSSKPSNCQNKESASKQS
Cyclin-dependent kinase 3, sequence (Q00526 whole entry, looked up, the tested form may be a part): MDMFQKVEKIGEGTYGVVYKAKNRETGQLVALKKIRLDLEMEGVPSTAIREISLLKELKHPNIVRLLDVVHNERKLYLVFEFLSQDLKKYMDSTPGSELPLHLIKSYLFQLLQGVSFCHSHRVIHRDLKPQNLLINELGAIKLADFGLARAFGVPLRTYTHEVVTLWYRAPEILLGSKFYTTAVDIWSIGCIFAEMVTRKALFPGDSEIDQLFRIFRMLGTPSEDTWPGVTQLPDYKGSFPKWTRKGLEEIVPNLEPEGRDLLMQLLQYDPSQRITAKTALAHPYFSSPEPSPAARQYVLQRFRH
Serine/threonine-protein kinase RIO2, sequence (Q9BVS4 whole entry, looked up, the tested form may be a part): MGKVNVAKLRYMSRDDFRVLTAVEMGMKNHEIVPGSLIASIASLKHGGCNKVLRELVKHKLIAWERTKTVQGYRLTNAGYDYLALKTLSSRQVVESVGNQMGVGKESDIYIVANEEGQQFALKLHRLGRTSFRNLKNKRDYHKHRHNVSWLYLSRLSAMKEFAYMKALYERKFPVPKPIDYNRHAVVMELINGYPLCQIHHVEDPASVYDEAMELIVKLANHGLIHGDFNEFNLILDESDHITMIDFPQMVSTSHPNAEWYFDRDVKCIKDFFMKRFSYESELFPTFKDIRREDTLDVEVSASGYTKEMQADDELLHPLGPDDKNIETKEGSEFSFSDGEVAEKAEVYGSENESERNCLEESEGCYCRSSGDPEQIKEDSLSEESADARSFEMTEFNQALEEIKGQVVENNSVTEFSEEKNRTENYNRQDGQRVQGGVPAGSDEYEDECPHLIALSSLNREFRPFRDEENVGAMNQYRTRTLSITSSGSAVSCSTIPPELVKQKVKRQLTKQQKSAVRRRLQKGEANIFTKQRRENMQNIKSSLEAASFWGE
Serine/threonine-protein kinase PAK 2, sequence (Q13177 whole entry, the tested form may be a part): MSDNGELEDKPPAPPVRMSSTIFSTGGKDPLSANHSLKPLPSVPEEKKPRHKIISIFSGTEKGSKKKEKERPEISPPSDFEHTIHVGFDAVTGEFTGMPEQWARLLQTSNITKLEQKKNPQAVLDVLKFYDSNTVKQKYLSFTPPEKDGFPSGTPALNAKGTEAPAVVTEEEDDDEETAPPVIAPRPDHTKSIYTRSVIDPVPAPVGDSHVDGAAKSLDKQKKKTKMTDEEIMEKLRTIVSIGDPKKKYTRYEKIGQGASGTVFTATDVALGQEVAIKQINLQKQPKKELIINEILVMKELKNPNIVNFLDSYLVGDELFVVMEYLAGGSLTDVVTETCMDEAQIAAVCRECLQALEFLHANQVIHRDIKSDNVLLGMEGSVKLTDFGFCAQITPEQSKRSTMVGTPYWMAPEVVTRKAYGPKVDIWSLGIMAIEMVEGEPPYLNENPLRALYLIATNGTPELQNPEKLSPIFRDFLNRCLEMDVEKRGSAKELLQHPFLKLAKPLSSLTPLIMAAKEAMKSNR
Tyrosine-protein kinase JAK2, sequence (O60674 whole entry, the tested form may be a part): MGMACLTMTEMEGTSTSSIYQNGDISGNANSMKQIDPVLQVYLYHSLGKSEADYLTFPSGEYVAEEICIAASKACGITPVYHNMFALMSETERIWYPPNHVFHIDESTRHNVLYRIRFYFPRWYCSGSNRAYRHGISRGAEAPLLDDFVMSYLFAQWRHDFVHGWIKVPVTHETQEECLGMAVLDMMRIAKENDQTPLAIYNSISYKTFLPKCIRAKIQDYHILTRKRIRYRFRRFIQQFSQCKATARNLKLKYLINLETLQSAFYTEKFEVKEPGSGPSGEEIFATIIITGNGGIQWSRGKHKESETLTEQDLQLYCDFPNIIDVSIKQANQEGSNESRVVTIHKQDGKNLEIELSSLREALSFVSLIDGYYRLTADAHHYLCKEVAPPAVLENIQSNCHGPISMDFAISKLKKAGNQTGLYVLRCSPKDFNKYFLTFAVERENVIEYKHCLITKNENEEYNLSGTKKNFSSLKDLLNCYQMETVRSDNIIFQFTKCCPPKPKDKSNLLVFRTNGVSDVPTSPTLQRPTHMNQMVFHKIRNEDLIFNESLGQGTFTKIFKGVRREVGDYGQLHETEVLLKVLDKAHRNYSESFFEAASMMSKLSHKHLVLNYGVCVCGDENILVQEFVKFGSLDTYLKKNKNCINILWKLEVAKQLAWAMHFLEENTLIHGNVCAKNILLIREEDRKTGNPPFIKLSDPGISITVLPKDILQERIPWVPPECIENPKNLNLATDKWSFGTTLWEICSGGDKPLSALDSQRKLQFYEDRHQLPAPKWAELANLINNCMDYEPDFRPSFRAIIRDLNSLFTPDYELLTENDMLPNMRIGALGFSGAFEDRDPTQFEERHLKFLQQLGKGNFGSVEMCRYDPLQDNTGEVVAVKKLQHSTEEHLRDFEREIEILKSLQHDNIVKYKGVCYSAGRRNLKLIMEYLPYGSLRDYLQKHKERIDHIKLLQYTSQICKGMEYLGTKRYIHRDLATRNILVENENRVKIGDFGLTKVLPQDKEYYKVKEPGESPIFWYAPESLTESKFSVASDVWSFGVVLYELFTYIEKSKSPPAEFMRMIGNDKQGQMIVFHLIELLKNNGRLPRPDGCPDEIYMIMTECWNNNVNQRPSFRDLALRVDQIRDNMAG

**Q.** With `CC(C)CN(C(=O)c1cccnc1)c1c2ccccc2c(=O)n2c1[nH]c1ccccc12` as the molecule, how does the pKd [1] read?
**A.** ≤ 5.30

**Q.** And the Activity [2]?
**A.** 95%

**Q.** And the Activity [3]?
**A.** 93%

**Q.** And the Activity [4]?
**A.** Non-Toxic

**Q.** What about the Activity [5] of the same molecule?
**A.** 94%

**Q.** What about the pKd [6] of the same molecule?
**A.** ≤ 5.30

**Q.** What about the pKd [7] of the same molecule?
**A.** ≤ 5.30

**Q.** What about the Activity [8] of the same molecule?
**A.** 91%

**Q.** And the Activity [9]?
**A.** 100%

**Q.** What about the inhibition [10] of the same molecule?
**A.** Active

**Q.** And the Activity [11]?
**A.** 86%

**Q.** What about the Activity [12] of the same molecule?
**A.** 87%

**Q.** What about the Activity [13] of the same molecule?
**A.** 31.1%

**Q.** And the pKd [14]?
**A.** ≤ 5.30

**Q.** And the Activity [15]?
**A.** 100%

**Q.** And the pKd [16]?
**A.** ≤ 5.30

**Q.** What about the GI50 [17] of the same molecule?
**A.** 23.8 µM

**Q.** And the pKd [18]?
**A.** ≤ 5.30

**Q.** And the Activity [19]?
**A.** 100%

**Q.** What about the pKd [20] of the same molecule?
**A.** ≤ 5.30

**Q.** And the pKd [21]?
**A.** ≤ 5.30

**Q.** And the Activity [22]?
**A.** Dose-dependent effect

**Q.** And the Activity [23]?
**A.** Non-Toxic

**Q.** What about the pKd [24] of the same molecule?
**A.** ≤ 5.30

**Q.** What about the pKd [25] of the same molecule?
**A.** ≤ 5.30

**Q.** What about the Activity [26] of the same molecule?
**A.** 92%

**Q.** And the Activity [27]?
**A.** 92%
